Measured values as given in publication PMC11336475 (Heliyon, 2024).

Experiments:
[1] = DPPH radical scavenging assay; details: for EC50: DPPH radical scavenging; for Inhibition% ± SEM: DPPH, measured at 400 μM, 3 repetitions
Summary of the method: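 DPPH solution (110 μM) mixed with samples at various concentrations and kept in the dark for 30 min. Absorbance read at 517 nm. Percent inhibition and EC50 calculated from absorbance changes. Each concentration run in triplicate.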

[2] = target: tyrosinase enzyme (Agaricus bisporus, UniProt C7FF04); assay: Kinetic study of tyrosinase inhibition; assay type: biochemical; details: Lineweaver-Burk plot, L-DOPA substrate; Km increased, Vmax constant
tyrosinase enzyme, sequence (C7FF04 2-392): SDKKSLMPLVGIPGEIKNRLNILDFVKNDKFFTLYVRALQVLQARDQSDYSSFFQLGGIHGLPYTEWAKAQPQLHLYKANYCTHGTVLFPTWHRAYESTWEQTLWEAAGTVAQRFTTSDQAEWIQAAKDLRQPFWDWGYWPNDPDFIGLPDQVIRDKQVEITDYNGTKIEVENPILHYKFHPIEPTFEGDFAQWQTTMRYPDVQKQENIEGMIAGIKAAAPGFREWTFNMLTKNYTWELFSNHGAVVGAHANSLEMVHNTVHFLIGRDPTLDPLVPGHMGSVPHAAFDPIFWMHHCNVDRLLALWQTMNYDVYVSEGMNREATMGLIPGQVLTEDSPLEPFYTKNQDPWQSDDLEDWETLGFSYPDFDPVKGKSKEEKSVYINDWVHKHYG

| EC50 [1] | type of inhibition [2] | Compound | Inhibition% ± SEM [1] |
| --- | --- | --- | --- |
| > 400 µM | – | COc1cc(OC)c(/C=N/NC(=O)c2cccc(-n3ccc(=O)c(O)c3C)c2)c(OC)c1 [Compound 6d, (E)-3-(3-Hydroxy-2-methyl-4-oxopyridin-1(4H)-yl)-N'-(2,4,6-trimethoxybenzylidene)benzohydrazide] | 35.16 ± 1.37% |
| 174 µM | – | Cc1c(O)c(=O)ccn1-c1cccc(C(=O)N/N=C/c2cc(Cl)ccc2[N+](=O)[O-])c1 [Compound 6i, (E)-N'-(5-chloro-2-nitrobenzylidene)-3-(3-hydroxy-2-methyl-4-oxopyridin-1(4H)-yl)benzohydrazide] | 67.65 ± 0.85% |
| – | competitive inhibitor | COc1cc(/C=N/NC(=O)c2cccc(-n3ccc(=O)c(O)c3C)c2)ccc1O [Compound 6b, (E)-3-(3-Hydroxy-2-methyl-4-oxopyridin-1(4H)-yl)-N'-(4-hydroxy-3-methoxybenzylidene)benzohydrazide] | 84.64 ± 2.68% |
| > 400 µM | – | Cc1c(O)c(=O)ccn1-c1cccc(C(=O)N/N=C/c2ccccc2C(=O)O)c1 [Compound 6f, (E)-2-((2-(3-(3-Hydroxy-2-methyl-4-oxopyridin-1(4H)-yl)benzoyl) hydrazono)methyl) benzoic acid] | 35.01 ± 5.71% |
| 8.98 ± 0.05 µM | – | O=c1c(O)c(-c2ccc(O)c(O)c2)oc2cc(O)cc(O)c12 [Quercetin, reference compound] | – |
| – | – | Cc1c(O)c(=O)ccn1-c1cccc(C(=O)N/N=C/Cc2ccccc2)c1 [Compound 6j, (E)-3-(3-Hydroxy-2-methyl-4-oxopyridin-1(4H)-yl)-N'-(2-phenylethylidene)benzohydrazide] | 68.59 ± 1.14% |
| > 400 µM | – | Cc1c(O)c(=O)ccn1-c1cccc(C(=O)NN=Cc2c(Cl)cccc2Cl)c1 [Compound 6h, N'-(2,6-dichlorobenzylidene)-3-(3-hydroxy-2-methyl-4-oxopyridin-1(4H)-yl)benzohydrazide] | 44.55 ± 0.91% |
| > 400 µM | – | COc1cccc(/C=N/NC(=O)c2cccc(-n3ccc(=O)c(O)c3C)c2)c1O [Compound 6c, (E)-3-(3-Hydroxy-2-methyl-4-oxopyridin-1(4H)-yl)-N'-(2-hydroxy-3-methoxybenzylidene) benzohydrazide] | 48.06 ± 2.25% |
| > 400 µM | – | Cc1c(O)c(=O)ccn1-c1cccc(C(=O)N/N=C/c2ccccc2Br)c1 [Compound 6e, (E)-N'-(2-bromobenzylidene)-3-(3-hydroxy-2-methyl-4-oxopyridin-1(4H)-yl)benzohydrazide] | 19.59 ± 1.76% |
| > 400 µM | – | Cc1c(O)c(=O)ccn1-c1cccc(C(=O)N/N=C/c2cccc(Cl)c2)c1 [Compound 6g, (E)-N'-(3-chlorobenzylidene)-3-(3-hydroxy-2-methyl-4-oxopyridin-1(4H)-yl) benzohydrazide] | 44.20 ± 2.41% |
| – | – | Cc1c(O)c(=O)ccn1-c1cccc(C(=O)N/N=C/c2ccc(O)c(O)c2)c1 [Compound 6a, (E)-N'-(3,4-dihydroxybenzylidene)-3-(3-hydroxy-2-methyl-4-oxopyridin-1(4H)-yl) benzohydrazide] | 90.06 ± 3.75% |
